# ChEMBL document CHEMBL3608271, “New phenolic compounds from the seeds of Nigella glandulifera and their inhibitory activities against human cancer cells” (Bioorg Med Chem Lett, 2015)
# What was measured:
# Type in all cases: functional, cell-based
# A549 = test: Cytotoxicity against human A549 cells after 72 hrs by MTT assay; settings: A549, 72 h
# Summary of the method: (§1)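 Cells seeded in 96-well plates and grown 24 h at 37 °C, 5% CO2, then exposed to test compound at five concentrations for 72 h. MTT (0.5 mg/mL in PBS) added, 4 h at 37 °C. Medium replaced with DMSO, shaken 3 min to dissolve formazan, optical density read at 544 nm. 5-Fluorouracil as positive control.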
# [1] = Cytotoxicity against human Bel7402 cells after 72 hrs by MTT assay; settings: Bel-7402, 72 h; summary of the method: as §1
# HepG2 = test: Cytotoxicity against human HepG2 cells after 72 hrs by MTT assay; settings: HepG2, 72 h; summary of the method: as §1
# [2] = Cytotoxicity against human HCT8 cells after 72 hrs by MTT assay; settings: HCT-8, 72 h; summary of the method: as §1
SMILES,IC50 (A549),IC50 [1],IC50 (HepG2),IC50 [2]
CC(C)(O)CCc1c(O)cc(CO)cc1O,> 40 µM,> 40 µM,17.8 µM,> 40 µM
CC(C)=CCc1c(O)cc(CO)cc1O,20.1 µM,7.69 µM,15.8 µM,11.4 µM
CC1(C)C=Cc2c(O)cc(CO)cc2O1,36.3 µM,> 40 µM,17.3 µM,> 40 µM
CC1(C)C=Cc2c(cc3c(c2O)C(=O)OC3)O1,> 40 µM,> 40 µM,37 µM,24.1 µM
O=c1[nH]cc(F)c(=O)[nH]1 [FLUOROURACIL],14.2 µM,10.1 µM,16.4 µM,6.3 µM
